These results are taken from ChEMBL document CHEMBL4411328, “Synthesis and Structural/Functional Characterization of Selective M14 Metallocarboxypeptidase Inhibitors Based on Phosphinic Pseudopeptide Scaffold: Implications on the Design of Specific Optical Probes” (J Med Chem, 2019).

In one assay the target is Carboxypeptidase B (Homo sapiens, UniProt P15086). As to the kind of experiment: Inhibition of human CPB1 using AAFA as substrate preincubated for 45 mins to 2 hrs measured at 30 sec intervals for 15 mins by UV/vis-spectrophotometry. In a few lines:
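hCPB1 was used at 6.0x10-9 M with 1.0x10-4 M AAFA, read at 355 nm. After 45 min preincubation with inhibitor at 37 °C, residual activity at varied inhibitor concentrations was followed for 15 min at 30 sec intervals, in triplicate. Kiapp was fitted with the tight-binding equation.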

A further assay addresses T1, Carboxypeptidase A2 (Homo sapiens, UniProt P48052).
T1 sequence (P48052 whole entry): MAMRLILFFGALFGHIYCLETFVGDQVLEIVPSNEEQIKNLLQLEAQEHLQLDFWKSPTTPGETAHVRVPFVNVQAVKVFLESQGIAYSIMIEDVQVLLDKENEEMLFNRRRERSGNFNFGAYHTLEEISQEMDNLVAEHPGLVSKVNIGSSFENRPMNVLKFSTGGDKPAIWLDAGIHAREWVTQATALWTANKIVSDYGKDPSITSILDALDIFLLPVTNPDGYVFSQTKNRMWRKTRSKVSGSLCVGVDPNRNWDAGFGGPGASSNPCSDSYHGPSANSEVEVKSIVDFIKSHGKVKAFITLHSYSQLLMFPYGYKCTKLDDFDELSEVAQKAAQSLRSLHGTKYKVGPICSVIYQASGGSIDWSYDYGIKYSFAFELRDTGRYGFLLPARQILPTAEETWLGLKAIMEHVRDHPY
As to the kind of experiment: Inhibition of human CPA2 using AAFP as substrate preincubated for 45 mins to 2 hrs measured at 30 sec intervals for 15 mins by UV/vis-spectrophotometry. The method, boiled down: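 hCPA2 was used at 3.0x10-8 M with AAFP substrate at 1.0x10-4 M, read at 355 nm, in 20 mM Tris-HCl pH 7.5, 500 mM NaCl, 1% DMSO, 0.05% Brij-35. After a 45 min preincubation at 37 °C, initial rates were followed at 30 sec intervals for 15 min, in triplicate. Kiapp was fitted by the tight-binding equation.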

For assay [1], the target named is T2, Carboxypeptidase D (Homo sapiens) (UniProt O75976).
T2 sequence (whole entry): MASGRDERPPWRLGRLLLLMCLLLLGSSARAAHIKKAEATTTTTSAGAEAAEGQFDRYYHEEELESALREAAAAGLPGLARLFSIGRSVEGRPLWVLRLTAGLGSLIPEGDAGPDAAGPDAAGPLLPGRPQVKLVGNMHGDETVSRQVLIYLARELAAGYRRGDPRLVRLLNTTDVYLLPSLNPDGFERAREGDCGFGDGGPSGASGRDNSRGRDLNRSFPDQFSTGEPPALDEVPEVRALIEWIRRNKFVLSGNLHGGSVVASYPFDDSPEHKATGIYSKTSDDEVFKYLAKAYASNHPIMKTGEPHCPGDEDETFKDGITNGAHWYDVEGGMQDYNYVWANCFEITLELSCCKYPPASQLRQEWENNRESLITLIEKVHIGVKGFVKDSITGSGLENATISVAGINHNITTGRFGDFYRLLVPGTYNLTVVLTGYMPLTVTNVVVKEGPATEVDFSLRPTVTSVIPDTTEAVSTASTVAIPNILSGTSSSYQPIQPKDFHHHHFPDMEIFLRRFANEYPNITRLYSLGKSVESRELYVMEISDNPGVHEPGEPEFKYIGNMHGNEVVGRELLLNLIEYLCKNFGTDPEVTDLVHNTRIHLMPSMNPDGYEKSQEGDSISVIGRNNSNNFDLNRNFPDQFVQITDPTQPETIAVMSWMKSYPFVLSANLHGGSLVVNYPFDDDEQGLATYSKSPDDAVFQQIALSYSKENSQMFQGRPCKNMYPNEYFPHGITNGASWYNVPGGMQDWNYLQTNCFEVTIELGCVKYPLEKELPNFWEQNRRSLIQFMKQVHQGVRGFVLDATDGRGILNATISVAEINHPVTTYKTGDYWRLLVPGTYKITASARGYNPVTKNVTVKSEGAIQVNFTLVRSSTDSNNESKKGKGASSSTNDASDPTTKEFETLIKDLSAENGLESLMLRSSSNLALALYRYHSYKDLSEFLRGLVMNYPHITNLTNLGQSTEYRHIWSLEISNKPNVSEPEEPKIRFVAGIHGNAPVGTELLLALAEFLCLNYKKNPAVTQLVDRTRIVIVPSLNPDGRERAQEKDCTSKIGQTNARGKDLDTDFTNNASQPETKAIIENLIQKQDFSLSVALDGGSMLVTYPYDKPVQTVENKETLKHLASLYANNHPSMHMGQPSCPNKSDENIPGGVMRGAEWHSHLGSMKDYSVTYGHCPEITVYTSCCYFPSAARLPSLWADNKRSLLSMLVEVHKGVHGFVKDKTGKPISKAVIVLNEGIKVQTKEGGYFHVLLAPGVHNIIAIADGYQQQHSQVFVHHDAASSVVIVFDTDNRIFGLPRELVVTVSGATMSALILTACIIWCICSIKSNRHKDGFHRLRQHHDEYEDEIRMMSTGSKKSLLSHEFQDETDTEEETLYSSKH
As to the kind of experiment: Inhibition of human CPD at 1 nM to 1 mM using AAFA as substrate preincubated for 45 mins to 2 hrs measured at 30 sec intervals for 15 mins by UV/vis-spectrophotometry. The method, boiled down: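 hCPD was used at 2.0x10-8 M with AAFA substrate at 1.0x10-4 M, monitored at 355 nm. Buffer was 20 mM Tris-HCl pH 7.5, 100 mM NaCl, 1% DMSO, 0.05% Brij-35. Preincubation was 45 min at 37 °C. Residual activity at a range of inhibitor concentrations was measured from initial rates (30 sec reads, 15 min), in triplicate. Kiapp came from the tight-binding fit.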

Another assay addresses T3, Carboxypeptidase A4 (Homo sapiens, UniProt Q9UI42).
T3 sequence (Q9UI42 whole entry): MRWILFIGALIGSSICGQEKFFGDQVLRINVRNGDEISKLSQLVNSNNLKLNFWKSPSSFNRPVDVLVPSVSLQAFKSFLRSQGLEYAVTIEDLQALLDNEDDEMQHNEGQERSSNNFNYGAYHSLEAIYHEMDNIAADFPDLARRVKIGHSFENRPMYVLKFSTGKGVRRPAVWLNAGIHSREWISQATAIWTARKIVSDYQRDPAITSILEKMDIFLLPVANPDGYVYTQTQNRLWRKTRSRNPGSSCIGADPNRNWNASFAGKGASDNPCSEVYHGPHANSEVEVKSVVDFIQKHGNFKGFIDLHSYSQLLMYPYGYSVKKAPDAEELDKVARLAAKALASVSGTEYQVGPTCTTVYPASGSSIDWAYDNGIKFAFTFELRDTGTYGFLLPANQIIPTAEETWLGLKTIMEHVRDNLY
As to the kind of experiment: Inhibition of human CPA4 using AAFP as substrate preincubated for 45 mins to 2 hrs measured at 30 sec intervals for 15 mins by UV/vis-spectrophotometry. In a few lines: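 Enzyme was hCPA4 at 4.3x10-8 M, with 1.0x10-4 M AAFP and detection at 355 nm. Inhibitor and enzyme were preincubated 45 min at 37 °C, then initial velocities were taken over 15 min (30 sec reads), in triplicate. Kiapp was obtained from the tight-binding fit.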

The target in a further assay is T4, Carboxypeptidase A1 (Homo sapiens, UniProt P15085).
T4 sequence (P15085 whole entry): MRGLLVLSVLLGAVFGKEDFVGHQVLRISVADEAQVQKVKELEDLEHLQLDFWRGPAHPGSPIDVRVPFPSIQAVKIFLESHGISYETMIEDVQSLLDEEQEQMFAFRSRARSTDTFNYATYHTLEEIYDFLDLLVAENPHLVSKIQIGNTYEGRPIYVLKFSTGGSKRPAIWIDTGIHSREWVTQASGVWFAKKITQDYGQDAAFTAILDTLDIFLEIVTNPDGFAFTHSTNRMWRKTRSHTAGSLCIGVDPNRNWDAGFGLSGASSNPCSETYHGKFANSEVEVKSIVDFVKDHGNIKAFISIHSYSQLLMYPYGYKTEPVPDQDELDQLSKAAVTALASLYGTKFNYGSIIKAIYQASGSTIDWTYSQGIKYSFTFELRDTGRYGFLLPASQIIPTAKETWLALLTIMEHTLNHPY
As to the kind of experiment: Inhibition of human CPA1 using AAFP as substrate preincubated for 45 mins to 2 hrs measured at 30 sec intervals for 15 mins by UV/vis-spectrophotometry. In a few lines: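 hCPA1 was used at 1.0x10-8 M with AAFP substrate at 1.0x10-4 M, read at 355 nm. Enzyme and inhibitor were preincubated 45 min at 37 °C before substrate was added. Initial velocities were read every 30 sec for 15 min, in triplicate. Apparent Ki came from a fit to the tight-binding equation.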

Structures are written as SMILES. Active and inactive are the calls of the source. No cut-off for these calls is given here.

Carboxypeptidase B, sequence (P15086 whole entry): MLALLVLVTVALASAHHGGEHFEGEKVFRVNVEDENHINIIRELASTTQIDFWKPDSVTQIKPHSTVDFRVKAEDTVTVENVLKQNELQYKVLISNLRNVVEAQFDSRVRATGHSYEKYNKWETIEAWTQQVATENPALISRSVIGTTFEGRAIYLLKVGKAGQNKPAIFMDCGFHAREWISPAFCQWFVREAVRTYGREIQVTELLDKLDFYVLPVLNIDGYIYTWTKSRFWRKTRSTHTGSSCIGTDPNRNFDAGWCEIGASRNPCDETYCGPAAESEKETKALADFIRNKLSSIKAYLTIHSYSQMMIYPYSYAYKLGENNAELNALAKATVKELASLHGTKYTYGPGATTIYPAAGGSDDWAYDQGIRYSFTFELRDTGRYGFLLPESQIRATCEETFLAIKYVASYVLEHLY

What is called Ki is a measure of affinity in units of concentration, obtained from inhibition or displacement. Read a low Ki as higher affinity. Consider `CC(=O)N[C@@H](CC(C)C)C(=O)N[C@@H](Cc1ccccc1)P(=O)(O)C[C@@H](Cc1ccccc1)C(=O)O`, for which the Ki at Carboxypeptidase B came to 120 pM; on Carboxypeptidase A2, 1000 pM; at Carboxypeptidase A4 it was 390 pM; on Carboxypeptidase A1, 40 pM. Moreover, the inhibition entry in assay [1] is “inactive”.
